Series [1] is described as follows: Minimal equilibrium rivaroxaban concentration in blood plasma by HPLC-MS. Type of series: in vivo, patients. The method, boiled down:
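Plasma thawed at room temperature, protein-precipitated with methanol plus 0.1% hydrogen chloride 9:1, vortexed, left 10 min, spun 9000 RCF 10 min. C18 column at 40°C, isocratic ammonium acetate/formic acid, water:acetonitrile 70:30. Validated 5–1000 ng/mL. Genotypes by real-time PCR on EDTA blood.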

The conditions of series [2]: data from the centers; cited from earlier work.
For series [3] the following is noted: AF patients, p = 0.02, cited from earlier work.
Series [4] concerns platelets (ADP-activated, P2Y12 Reactivity Units).
For series [5] the following is noted: carriership of low function allelic variants, patients on clopidogrel; cited from earlier work.

The structures appear in SMILES notation. “And” between values parts separate entries of the source, which are not always exact repeats. Equal entries are not always repeated. Where two headings read alike, the source gives them in different places.

This is an account of results in PMC6986167 (Pharmacogenomics and Personalized Medicine, 2020).

Take `O=C(NC[C@H]1CN(c2ccc(N3CCOCC3=O)cc2)C(=O)O1)c1ccc(Cl)s1` [Rivaroxaban]: the “Rivaroxaban concentration, M” value in series [1] (ABCB1 3435 C>T CT+TT, N=73) came to 80.6; in series [1] (ABCB1 rs4148738 CC, N=19), 78.8; in series [1] (ABCB1 rs4148738 CT+TT, N=84), 78.9; in series [1] (CYP2C19*2 GA+AA, N=31) it was 86.2; in series [1] (CYP2C19*2 GG, N=72) it was 75.7; in series [1] (CYP3A5*3 AG+AA, N=19), 69.7. In series [1] (CYP3A5*3 GG, N=84), the “Rivaroxaban concentration, M” value is on record as 81.6. Also, the values for the rivaroxaban concentration in series [1] (patients with HAS-BLED 3–9) and in series [1] (patients with HAS-BLED <3) were 92.3 ± 64.9 and 67.2 ± 47.4, respectively. Further, in series [2], the “average level of plasma concentration of rivaroxaban” value is listed as 40 ng/mL. Moreover, in series [2], the “patients beyond the therapeutic range” value is recorded as around 40%. Moreover, the “variation of plasma concentration of rivaroxaban” value in series [2] was 15 fold. Further, the equilibrium rivaroxaban concentration is listed as 48±30 in series [3] (first value of bleeding comparison) and 34 ± 26 in series [3] (second value of bleeding comparison).
Take `COC(=O)[C@H](c1ccccc1Cl)N1CCc2sccc2C1` [clopidogrel]: the “Platelet reactivity units (PRU), M” value is 136.8 PRU in series [4] (ABCB1 3435 C>T CC, N=30); 135.5 PRU in series [4] (ABCB1 3435 C>T CT+TT, N=73); 113.3 ± 57.1 PRU and 113.3 PRU in series [4] (ABCB1 rs4148738 CC (non-carriers of T), N=19); 141.0 ± 62.3 PRU and 141.0 PRU in series [4] (ABCB1 rs4148738 CT+TT (T carriers), N=84); 145.2 PRU in series [4] (CYP2C19*2 GA+AA, N=31); 131.9 PRU in series [4] (CYP2C19*2 GG, N=72). Besides, the “Platelet reactivity units (PRU), M” value turned out to be 139.8 PRU in series [4] (CYP3A5*3 AG+AA, N=19) and 135.0 PRU in series [4] (CYP3A5*3 GG, N=84). The “Platelet inhibition rate (%), M” value is given as 29.8% in series [4] (ABCB1 3435 C>T CC, N=30, ACS+AF patients on clopidogrel and rivaroxaban); 30.9% in series [4] (ABCB1 3435 C>T CT+TT, N=73); 34.5% in series [4] (ABCB1 rs4148738 CC, N=19); 29.7% in series [4] (ABCB1 rs4148738 CT+TT, N=84); 28.6% in series [4] (CYP2C19*2 GA+AA, N=31); 31.4% in series [4] (CYP2C19*2 GG, N=72). The “Platelet inhibition rate (%), M” value is reported as 30.4% in series [4] (CYP3A5*3 AG+AA, N=19) and 30.6% in series [4] (CYP3A5*3 GG, N=84). For the same molecule, the platelet inhibition level is 63.3% in series [4] (patients with in-hospital death) and 29.6% in series [4] (patients without in-hospital death). For the same molecule, the “increase of risk of major adverse cardiovascular events (MACE)” value in series [5] is given as 1.5 fold. Moreover, in series [5], the “increase of risk of stent thrombosis” value is given as 2.8 fold.
